Laboratory results as given in ChEMBL document CHEMBL1759935, “Pharmacokinetic optimisation of novel indole-2-carboxamide cannabinoid CB1 antagonists” (Bioorg Med Chem Lett, 2011).

Columns and labels:
[1] = Intrinsic clearance in mouse gut microsomes in presence of NADPH; format: ADME, Microsome
Outline: (§1)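 P450 pathway: compound depletion in duplicate time-course incubations of microsomes at 0.5 mg protein/mL with 1 mM NADPH, pH 7.4. Liver microsomes prepared in-house; small intestinal microsomes purchased. Loss measured by LC–MS/MS; CL_int expressed per mg microsomal protein.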

[2] = Intrinsic clearance in mouse gut microsomes in presence of UGT; format: ADME, Microsome
Outline: (§2)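 UGT pathway: compound loss in duplicate time-course incubations of liver (prepared in-house) or small intestinal microsomes at 0.5 mg protein/mL, with 2 mM UDPGA, alamethicin and 1 mM MgCl₂ at pH 7.1. Detection by LC–MS/MS; CL_int expressed per mg microsomal protein.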

[3] = Intrinsic clearance in mouse liver microsomes in presence of NADPH; format: ADME, Microsome; outline: as §1
[4] = Intrinsic clearance in mouse liver microsomes in presence of UGT; format: ADME, Microsome; outline: as §2
[5] = Intrinsic clearance in rat gut microsomes in presence of NADPH; format: ADME, Microsome; outline: as §1
[6] = Intrinsic clearance in rat gut microsomes in presence of UGT; format: ADME, Microsome; outline: as §2
[7] = Intrinsic clearance in rat liver microsomes in presence of NADPH; format: ADME, Microsome; outline: as §1
[8] = Intrinsic clearance in rat liver microsomes in presence of UGT; format: ADME, Microsome; outline: as §2
[9] = Intrinsic clearance in dog gut microsomes in presence of NADPH; format: ADME, Canis lupus familiaris, Microsome; outline: as §1
[10] = Intrinsic clearance in dog gut microsomes in presence of UGT; format: ADME, Canis lupus familiaris, Microsome; outline: as §2
[11] = Intrinsic clearance in dog liver microsomes in presence of NADPH; format: ADME, Canis lupus familiaris, Microsome; outline: as §1
[12] = Intrinsic clearance in dog liver microsomes in presence of UGT; format: ADME, Canis lupus familiaris, Microsome; outline: as §2
[13] = Intrinsic clearance in human gut microsomes in presence of NADPH; format: ADME, Microsome
Outline: (§3)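 Pooled human microsomes (gut or liver) at 0.5 mg protein/mL with 1 mM NADPH, pH 7.4 (P450 pathway). Compound loss followed by LC–MS/MS in duplicate time-course incubations; intrinsic clearance given per mg protein.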

[14] = Intrinsic clearance in human gut microsomes in presence of UGT; format: ADME, Microsome
Outline: (§4)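 UGT pathway: human gut or liver microsomes at 0.5 mg protein/mL with 2 mM UDPGA, alamethicin and 1 mM MgCl2, pH 7.1. Compound depletion measured by LC–MS/MS in duplicate time-course incubations; intrinsic clearance expressed per mg protein.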

[15] = Intrinsic clearance in human liver microsomes in presence of NADPH; format: ADME, Microsome; outline: as §3
[16] = Intrinsic clearance in human liver microsomes in presence of UGT; format: ADME, Microsome; outline: as §4
[17] = species on record: Mus musculus; test: Clearance in mouse; format: ADME, organism-based; details: in vivo
[18] = species on record: Rattus norvegicus; test: Clearance in rat; format: ADME, organism-based; details: in vivo
[19] = species on record: Canis familiaris; test: Clearance in dog; format: ADME, organism-based, Canis lupus familiaris; details: in vivo
[20] = species on record: Homo sapiens; test: Clearance in human; format: ADME, organism-based; details: in vivo
[21] = Bioavailability in mouse; format: ADME, organism-based; details: in vivo
[22] = Bioavailability in rat; format: ADME, organism-based; details: in vivo
[23] = Bioavailability in dog; format: ADME, organism-based, Canis lupus familiaris; details: in vivo
[24] = clinical; details: human, in vivo

O=C(c1ccc(OCCN2CCCCC2)cc1)c1c(-c2ccc(O)cc2)sc2cc(O)ccc12 [RALOXIFENE]
microsomal CLint [1]: < 6 µL/min/mg | microsomal CLint [2]: 34 µL/min/mg | microsomal CLint [3]: 66 µL/min/mg | microsomal CLint [4]: < 6 µL/min/mg | microsomal CLint [5]: < 6 µL/min/mg | microsomal CLint [6]: 5 µL/min/mg | microsomal CLint [7]: 79 µL/min/mg | microsomal CLint [8]: 11 µL/min/mg | microsomal CLint [9]: < 6 µL/min/mg | microsomal CLint [10]: 22 µL/min/mg | microsomal CLint [11]: 178 µL/min/mg | microsomal CLint [12]: 26 µL/min/mg | microsomal CLint [13]: < 6 µL/min/mg | microsomal CLint [14]: 346 µL/min/mg | microsomal CLint [15]: 79 µL/min/mg | microsomal CLint [16]: 24 µL/min/mg | clearance [17]: 108 mL/min/kg | clearance [18]: 58 mL/min/kg | clearance [19]: 40 mL/min/kg | clearance [20]: 21 mL/min/kg | bioavailability [21]: 10% | bioavailability [22]: 4% | bioavailability [23]: 5% | bioavailability [24]: 2%
